Measured values: ChEMBL document CHEMBL3393007, “IND-2, a pyrimido[1″,2″:1,5]pyrazolo[3,4-b]quinoline derivative, circumvents multi-drug resistance and causes apoptosis in colon cancer cells” (Bioorg Med Chem, 2015)
Activity calls are given as the source filed them.

Experiments:
MCF7 = assay: Cytotoxicity against human MCF7 cells after 72 hrs by MTT assay; format: functional, cell-based; conditions: MCF7, 72 h
Summary of the method: (§1)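 Seeding was 6×10^3 cells/well (MDCK, NIH/3T3, MCF-7, MDA-MB-231, LS-180, LS-174, LoVo, S1) after trypsinisation, in DMEM with 10% FBS. Compound at 0.1–100 μM for 72 hr, then MTT (4 mg/mL) for 4 hr. Formazan dissolved in DMSO, absorbance at 570 nm. IC50 by Bliss method; means ± SD, ≥3 experiments in triplicate.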

[1] = Cytotoxicity against human PC3 cells after 72 hrs by MTT assay; format: functional, cell-based; conditions: PC-3, 72 h
Summary of the method: (§2)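 HCT-116, HCT-15, HT-29, DU-145, PC-3 or HEK293/pcDNA3.1 cells in DMEM with 10% FBS were trypsinised and seeded at 5×10^3 cells/well. They received compound at 0.1–100 μM for 72 hr, then MTT (4 mg/mL) for 4 hr. Formazan was dissolved in DMSO and A570 read. IC50 by Bliss method from survival curves; ≥3 experiments, each in triplicate.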

MDA-MB-231 = assay: Cytotoxicity against human MDA-MB-231 cells after 72 hrs by MTT assay; format: functional, cell-based; conditions: MDA-MB-231, 72 h; summary of the method: as §1
[2] = Cytotoxicity against human HCT116 cells after 72 hrs by MTT assay; format: functional, cell-based; conditions: HCT-116, 72 h; summary of the method: as §2
DU-145 = assay: Cytotoxicity against human DU145 cells after 72 hrs by MTT assay; format: functional, cell-based; conditions: DU-145, 72 h; summary of the method: as §2
2008 = assay: Cytotoxicity against human 2008 cells after 72 hrs by MTT assay; format: functional, cell-based; conditions: Homo sapiens, 2008, 72 h
Summary of the method: (§3)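 MTT assay over 0.1–100 μM with a 72 hr exposure, then 4 hr with MTT (4 mg/mL). Formazan dissolved in DMSO, A570 read. IC50 from survival curves (Bliss method); three independent experiments in triplicate; 100 μM taken as cut-off.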

HepG2 [3] = assay: Cytotoxicity against human HepG2 cells after 72 hrs by MTT assay; format: functional, cell-based; conditions: HepG2, 72 h; summary of the method: as §3
[4] = Cytotoxicity against human S1 cells after 72 hrs by MTT assay; format: functional, cell-based; conditions: S1, 72 h; summary of the method: as §1
A2780 = assay: Cytotoxicity against human A2780 cells after 72 hrs by MTT assay; format: functional, cell-based; conditions: A2780, 72 h; summary of the method: as §3
[5] = Cytotoxicity against mouse NIH/3T3 cells after 72 hrs by MTT assay; format: cell-based; conditions: NIH3T3, 72 h; summary of the method: as §1
MDCK = assay: Cytotoxicity against MDCK cells after 72 hrs by MTT assay; format: cell-based; conditions: Canis lupus familiaris; summary of the method: as §1
Homo sapiens = species: Homo sapiens; assay: Cytotoxicity against drug-resistant human S1-M1-80 cells expressing ABCG2 G482 mutant after 72 hrs by MTT assay; format: functional, cell-based
Summary of the method: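 S1-M1-80 colon cells (G482 mutant ABCG2), maintained in medium with 80 μM mitoxantrone, tested by MTT alongside parental S1. 72 hr exposure, MTT 4 hr, DMSO solubilisation, A570. IC50 by Bliss method; SN-38 and topotecan run as comparators; means ± SD of triplicate determinations.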

HEK293 [6] = assay: Induction of morphological changes in HEK293 cells at 0.5 to 10 uM after 68 hrs by inverted microscopy; format: cell-based; conditions: human, hek293, 68 h
Summary of the method: (§4)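 HCT-116, HCT-15 and HEK293 cells were treated with 0, 0.5, 2 or 10 μM for 68 hr. Each treatment was in triplicate. Cells were photographed under an inverted microscope at 20X and representative images shown.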

HCT-116 [7] = assay: Induction of DNA fragmentation in human HCT116 cells at 2.5 uM after 6 hrs by ethidium bromide staining based agarose gel electrophoresis; format: functional, cell-based
Summary of the method: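 HCT-116 cells were cultured with or without 2.5 μM for 6 hr. Genomic DNA was extracted with a purification kit, resolved on 1% agarose gels at 40 V, stained with ethidium bromide and photographed, with untreated DNA loaded at 500 ng and 1 μg.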

HCT-116 [8] = assay: Induction of morphological changes in human HCT116 cells at 0.5 to 10 uM after 68 hrs by inverted microscopy; format: functional, cell-based; summary of the method: as §4
HepG2 [9] = assay: Cytotoxicity against human HepG2 cells assessed as reduction in cell viability at 10 uM after 24 hrs by Celltiter-Glo luminescent cell viability assay; format: cell-based; conditions: hepg2, 24 h
Summary of the method: (§5)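 Viability of HepG2 cells was measured in parallel with the PXR reporter assay. Cells were transfected, plated at 10,000/well in phenol red-free DMEM with 5% charcoal/dextran-treated FBS, and treated 24 hr with 1 or 10 μM or DMSO. ATP was quantified by CellTiter-Glo luminescence. Means ± SD of triplicates, t-test versus DMSO.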

[10] = Cytotoxicity against drug-resistant human S1-M1-80 cells expressing ABCG2 G482 mutant after 72 hrs by MTT assay relative to topotecan; format: functional
LoVo = assay: Cytotoxicity against human LoVo cells after 72 hrs by MTT assay; format: functional, cell-based; summary of the method: as §1
HCT-116 [11] = assay: Induction of mitochondrial membrane potential loss in human HCT116 cells at 10 uM after 4 hrs by mitotracker red and Alexa Fluor 488 annexin V staining based flow cytometry; format: functional
Summary of the method: (§6)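 HCT-116 cells in 6-well plates, in complete medium, were exposed to 0, 1 or 10 μM for 4 hr. Harvested cells were stained with MitoTracker Red (4 μL of 10 μM working solution per mL) for 30 min at 37 °C, washed, then given Alexa Fluor 488 annexin V for 15 min in annexin-binding buffer. Flow cytometry emission at 530 and 585 nm; two independent experiments in triplicate.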

[12] = Cytotoxicity against human LS180 cells after 72 hrs by MTT assay; format: functional, cell-based; conditions: LS180, 72 h; summary of the method: as §1
HCT-116 [13] = assay: Induction of mitochondrial membrane potential loss in human HCT116 cells at 1 uM after 4 hrs by mitotracker red and Alexa Fluor 488 annexin V staining based flow cytometry; format: functional; summary of the method: as §6
HT-29 = assay: Cytotoxicity against human HT-29 cells after 72 hrs by MTT assay; format: functional, cell-based; conditions: HT-29, 72 h; summary of the method: as §2
HepG2 [14] = assay: Cytotoxicity against human HepG2 cells assessed as reduction in cell viability at 1 uM after 24 hrs by Celltiter-Glo luminescent cell viability assay; format: cell-based; conditions: hepg2, 24 h; summary of the method: as §5
[15] = target: T1, Nuclear receptor subfamily 1 group I member 2 (Homo sapiens, UniProt O75469); assay: Transactivation of human PXR expressed in human HepG2 cells co-expressing pGL3-CYP3A4-luciferase gene assessed as increase in CYP3A4 promoter activity at 1 uM after 24 hrs by luciferase reporter gene assay; format: ADME, cell-based; conditions: hepg2, 24 h
T1 sequence (O75469 whole entry): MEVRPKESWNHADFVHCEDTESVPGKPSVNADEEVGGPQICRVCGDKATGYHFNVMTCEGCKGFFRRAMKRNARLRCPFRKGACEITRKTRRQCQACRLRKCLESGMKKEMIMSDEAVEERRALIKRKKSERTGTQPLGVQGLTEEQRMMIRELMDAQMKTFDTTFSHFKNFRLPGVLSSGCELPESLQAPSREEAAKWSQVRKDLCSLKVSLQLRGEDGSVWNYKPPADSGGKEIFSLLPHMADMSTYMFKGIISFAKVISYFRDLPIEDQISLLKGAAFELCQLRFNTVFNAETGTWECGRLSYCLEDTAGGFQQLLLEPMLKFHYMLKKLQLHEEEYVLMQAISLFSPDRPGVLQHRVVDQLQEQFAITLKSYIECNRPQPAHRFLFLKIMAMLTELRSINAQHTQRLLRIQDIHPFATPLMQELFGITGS
Summary of the method: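 HepG2 cells were transiently cotransfected with pcDNA3-hPXR and pGL3-CYP3A4-luc; after 24 hr they were plated at 10,000/well in phenol red-free DMEM with 5% charcoal-stripped FBS. […] Activity expressed as fold over DMSO; three independent experiments.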

HCT-15 = assay: Induction of morphological changes in human HCT15 cells at 0.5 to 10 uM after 68 hrs by inverted microscopy; format: functional, cell-based; summary of the method: as §4
HEK293 [16] = assay: Cytotoxicity against HEK293 cells expressing pcDNA3.1 after 72 hrs by MTT assay; format: cell-based; conditions: Homo sapiens, HEK293, 72 h; summary of the method: as §2
[17] = target: T1, Nuclear receptor subfamily 1 group I member 2; assay: Transactivation of human PXR expressed in human HepG2 cells co-expressing pGL3-CYP3A4-luciferase gene assessed as increase in CYP3A4 promoter activity at 10 uM after 24 hrs by luciferase reporter gene assay; conditions: hepg2, 24 h
[18] = Cytotoxicity against human HCT15 cells after 72 hrs by MTT assay; format: functional, cell-based; conditions: HCT-15, 72 h; summary of the method: as §2
[19] = Cytotoxicity against drug-resistant human S1-M1-80 cells expressing ABCG2 G482 mutant after 72 hrs by MTT assay relative to SN-38; format: functional
[20] = Cytotoxicity against human LS174 cells after 72 hrs by MTT assay; format: functional, cell-based; conditions: LS174, 72 h; summary of the method: as §1
HEK293 [21] = assay: Cytotoxicity against HEK293 cells expressing ABCG2 gene assessed as reduction in cell viability at 0.001 to 100 uM after 72 hrs by MTT assay; format: functional, cell-based; conditions: Homo sapiens
Summary of the method: (§7)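 HEK293 stably overexpressing ABCB1 or ABCG2 (R2), with empty-vector HEK293/pcDNA3.1 as the parental control, grown in DMEM with 10% FBS at 37 °C and 5% CO2. Cells were trypsinised and seeded at 5×10^3 cells/well, then exposed to serial concentrations for 72 hr. MTT (4 mg/mL) was added for 4 hr, formazan dissolved in DMSO, and A570 read. IC50 from survival curves (Bliss method), means ± SD of triplicates.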

HCT-116 [22] = assay: Induction of mitochondrial membrane potential loss in human HCT116 cells after 4 hrs by mitotracker red and Alexa Fluor 488 annexin V staining based flow cytometry; format: functional, cell-based; summary of the method: as §6
HEK293 [23] = assay: Cytotoxicity against HEK293 cells expressing ABCB1 gene assessed as reduction in cell viability at 0.001 to 100 uM after 72 hrs by MTT assay; format: functional, cell-based; conditions: Homo sapiens; summary of the method: as §7

Structure (SMILES)	IC50 (MCF7) [µM]	IC50 [1] [µM]	IC50 (MDA-MB-231) [µM]	IC50 [2] [µM]	IC50 (DU-145) [µM]	IC50 2008 [µM]	IC50 (HepG2 [3]) [µM]	IC50 [4] [µM]	IC50 (A2780) [µM]	IC50 [5] [µM]	IC50 (MDCK) [µM]	IC50 (HEK293 [16]) [µM]	also measured
Cc1cc(N(C)C)n2nc3nc4ccccc4cc3c2n1	79.6	88.8	44.8	53.6	28.6	47.9	67.9	58.3	49.9				
CCN(CC)CCNc1cc(C)nc2c3cc4ccccc4nc3nn12	53.5	62.5	58.8			78.1	67.4	44.6	87.5	48.2	41.6		
CCc1c2c(nc3ccc(O)cc13)-c1cc3c(c(=O)n1C2)COC(=O)[C@]3(O)CC													Activity (Homo sapiens): inactive
Cc1cc(Cl)n2nc3nc4ccccc4cc3c2n1	7.4	0.9		0.6	1.2	17.4	9.7	0.8	11.6	23.6	19.7	7.8	Activity (HEK293 [6]): Toxic; Activity (HCT-116 [7]): Active; Activity (HCT-116 [8]): Active; Activity (HepG2 [9]): Toxic; fold change (FC) [10]: 3; IC50 (LoVo): 0.994 µM; Activity (HCT-116 [11]): 98.36%; IC50 [12]: 1.02 µM; Activity (HCT-116 [13]): 68.46%; IC50 (HT-29): 0.791 µM; Activity (HepG2 [14]): Non-toxic; Activity [15]: Not Active; Activity (HCT-15): Active; Activity [17]: Not Active; IC50 [18]: 0.671 µM; fold change (FC) [19]: 3; IC50 [20]: 0.875 µM; Activity (HEK293 [21]): Active; Activity (HCT-116 [22]): Dose-dependent effect; Activity (HEK293 [23]): Active
Cc1cc(=O)n2nc3nc4ccccc4cc3c2[nH]1		46.5				88.6	89.5	63.6	74.3	98.4	> 100	69.6	
Cc1cc(N2CCOCC2)n2nc3nc4ccccc4cc3c2n1	98.4	78.3	88.2	88.9		> 100	> 100	67.4	> 100	> 100	> 100		
CCN(CC)CCCNc1cc(C)nc2c3cc4ccccc4nc3nn12		78.5	34.6			65.3	89.9	53.7	55.7	> 100		41.8	
CO[C@H]1/C=C/O[C@@]2(C)Oc3c(C)c(O)c4c(O)c(c(/C=N/N5CCN(C)CC5)c(O)c4c3C2=O)NC(=O)/C(C)=C\C=C\[C@H](C)[C@H](O)[C@@H](C)[C@@H](O)[C@@H](C)[C@H](OC(C)=O)[C@@H]1C [RIFAMPIN]													Activity (HepG2 [9]): Toxic
Cc1cc(NCCN(C)C)n2nc3nc4ccccc4cc3c2n1		79.8	48.7	65.8	59.9	> 100	> 100	69.8	> 100	> 100	> 100	93.4	
Cc1cc(NCCCN(C)C)n2nc3nc4ccccc4cc3c2n1	> 100	60.5				87.6	73.2	83.4	65.8	> 100		39.9	
